Experimental data published in ChEMBL document CHEMBL4020828, “Design and Syntheses of Highly Potent Teixobactin Analogues against Staphylococcus aureus, Methicillin-Resistant Staphylococcus aureus (MRSA), and Vancomycin-Resistant Enterococci (VRE) in Vitro and in Vivo” (J Med Chem, 2018).
Converted amounts (≈) assume the structure as drawn. The source made the active and inactive calls. The calls are words filed in the database; no cut-off is given here. Positions of bridges follow the written chain, without caps; N, C: chain ends. Non-standard residues stand in square brackets, D forms with d. Residues, ends and D or L forms follow the SMILES beside them. dNMeF = CN[C@H](Cc1ccccc1)C(=O)O

Legend:
Staphylococcus aureus [1] = assay: Antibacterial activity against methicillin-resistant Staphylococcus aureus; format: functional
[2] = tested on: Staphylococcus epidermidis; assay: Antibacterial activity against Staphylococcus epidermidis; format: functional
Staphylococcus aureus [3] = assay: Antibacterial activity against methicillin-resistant Staphylococcus aureus ATCC 33591 after 24 hrs; format: functional; details: ATCC 33591, 24 h
Enterococcus faecalis [4] = assay: Antibacterial activity against vancomycin-resistant Enterococcus faecalis isolate 1001 after 24 hrs; format: functional; details: isolate 1001, 24 h
[5] = tested on: Staphylococcus saprophyticus; assay: Antibacterial activity against Staphylococcus saprophyticus ATCC 49907 after 24 hrs; format: functional; details: ATCC 49907, 24 h
Enterococcus faecalis [6] = assay: Antibacterial activity against vancomycin-resistant Enterococcus faecalis ATCC 29212 after 24 hrs; format: functional; details: ATCC 29212, 24 h
[7] = tested on: Staphylococcus saprophyticus; assay: Antibacterial activity against Staphylococcus saprophyticus ATCC BAA 750 after 24 hrs; format: functional; details: ATCC BAA 750, 24 h
[8] = tested on: Staphylococcus saprophyticus; assay: Antibacterial activity against Staphylococcus saprophyticus ATCC 15305 after 24 hrs; format: functional; details: ATCC 15305, 24 h
Staphylococcus aureus [9] = assay: Antibacterial activity against Staphylococcus aureus ATCC 29213 after 24 hrs; format: functional; details: ATCC 29213, 24 h
Staphylococcus aureus [10] = assay: Antibacterial activity against methicillin-resistant Staphylococcus aureus isolate 21455 after 24 hrs; format: functional; details: isolate 21455, 24 h
Bacillus cereus = assay: Antibacterial activity against Bacillus cereus ATCC 11788 after 24 hrs; format: functional; details: ATCC 11788, 24 h
Staphylococcus aureus [11] = assay: Antibacterial activity against methicillin-resistant Staphylococcus aureus isolate 1003 after 24 hrs; format: functional; details: isolate 1003, 24 h
Staphylococcus aureus [12] = assay: Antibacterial activity against Staphylococcus aureus 4299 after 24 hrs; format: functional; details: Staphylococcus aureus, 4299, 24 h
[13] = tested on: Staphylococcus saprophyticus; assay: Antibacterial activity against Staphylococcus saprophyticus ATCC 49453 after 24 hrs; format: functional; details: ATCC 49453, 24 h
Enterococcus faecalis [14] = assay: Antibacterial activity against vancomycin-resistant Enterococcus faecalis isolate 1004 after 24 hrs; format: functional; details: isolate 1004, 24 h
[15] = tested on: Staphylococcus epidermidis; assay: Antibacterial activity against Staphylococcus epidermidis 12228 after 24 hrs; format: functional; details: Staphylococcus epidermidis, 12228, 24 h
Staphylococcus aureus [16] = assay: Antibacterial activity against methicillin-resistant Staphylococcus aureus isolate 42412 after 24 hrs; format: functional; details: isolate 42412, 24 h
Enterococcus faecalis [17] = assay: Antibacterial activity against vancomycin-resistant Enterococcus faecalis isolate 1008 after 24 hrs; format: functional; details: isolate 1008, 24 h
[18] = tested on: Bacillus subtilis (Bacillus subtilis); assay: Antibacterial activity against Bacillus subtilis ATCC 6633 after 24 hrs; details: ATCC 6633, 24 h
Enterococcus faecalis [19] = assay: Antibacterial activity against vancomycin-resistant Enterococcus faecalis ATCC 700802 after 24 hrs; format: functional; details: ATCC 700802, 24 h
Enterococcus faecalis [20] = assay: Antibacterial activity against vancomycin-resistant Enterococcus faecalis isolate 1002 after 24 hrs; format: functional; details: isolate 1002, 24 h
Staphylococcus aureus [21] = assay: Antibacterial activity against methicillin-resistant Staphylococcus aureus ATCC 700699 after 24 hrs; format: functional; details: ATCC 700699, 24 h
Staphylococcus aureus [22] = assay: (§1) Antibacterial activity against Staphylococcus aureus ATCC 29213 infected in C57BL6 mouse cornea assessed as mean corneal thickness at 0.3% administered tropically 2 times on day 1, 4 times on day 2 and 2 times on day 3 starting from 6 hrs post infection measured 24 hrs post last dose by AS-OCT method (reference value: 151.7 +/- 12.7 micrometer); format: functional
Method in brief: (§2)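 Mouse corneal epithelium scratched with a scalpel, then infected with 15 µl of 6×10⁶ CFU/ml S. aureus ATCC 29213. From 6 h p.i., 15 µl of PBS vehicle, 0.3% w/v peptide in PBS or 0.3% moxifloxacin was applied, 8 doses total. Outcomes were slit-lamp examination, AS-OCT corneal thickness and CFU counts of harvested corneas (mean log₁₀ CFU/tissue ± SEM).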

Staphylococcus aureus [23] = assay: as §1, with “decrease in conjunctival chemosis” for “mean corneal thickness”, “48” for “24”, “slit-lamp photography” for “AS-OCT method (reference value: 151.7 +/- 12.7 micrometer)”; format: functional; method in brief: as §2
Staphylococcus aureus [24] = assay: as §1, with “decrease in” for “mean”, “infiltrates” for “thickness”, “48” for “24”, “slit-lamp photography” for “AS-OCT method (reference value: 151.7 +/- 12.7 micrometer)”; format: functional; method in brief: as §2
Staphylococcus aureus [25] = assay: Antibacterial activity against Staphylococcus aureus ATCC 29213 infected in C57BL6 mouse cornea assessed as decrease in log bacterial load/tissue at 0.3% administered tropically 2 times on day 1, 4 times on day 2 and 2 times on day 3 starting from 6 hrs post infection measured 48 hrs post last dose; format: functional; method in brief: as §2
Staphylococcus aureus [26] = assay: as §1, with “48” for “24”, “186.2” for “151.7”, “17.5” for “12.7”; format: functional; method in brief: as §2
Staphylococcus aureus [27] = assay: Antibacterial activity against methicillin-resistant Staphylococcus aureus after 24 hrs; format: functional
Staphylococcus aureus [28] = assay: Antibacterial activity against methicillin-sensitive Staphylococcus aureus after 24 hrs; format: functional

CC[C@@H](C)[C@@H](NC(=O)[C@@H](CCC(N)=O)NC(=O)[C@H](CO)NC(=O)[C@@H](NC(=O)[C@@H](Cc1ccccc1)NC)[C@@H](C)CC)C(=O)N[C@H](C(=O)N[C@@H](CO)C(=O)N[C@H]1C(=O)N[C@@H](C)C(=O)N[C@@H](CCCCN)C(=O)N[C@@H]([C@@H](C)CC)C(=O)O[C@H]1C)[C@@H](C)CC
MIC (Staphylococcus aureus [1]): 1 µg/mL (≈ 0.822 µM)
MIC [2]: 0.5 to 1 µg/mL (≈ 0.411 to 0.822 µM)

CC[C@@H](C)[C@@H](NC(=O)[C@@H](CCCNC(=N)N)NC(=O)[C@H](CO)NC(=O)[C@@H](NC(=O)[C@@H](Cc1ccccc1)NC)[C@@H](C)CC)C(=O)N[C@H](C(=O)N[C@@H](CO)C(=O)N[C@H]1C(=O)N[C@@H](C)C(=O)N[C@@H]([C@@H](C)CC)C(=O)N[C@@H]([C@@H](C)CC)C(=O)O[C@H]1C)[C@@H](C)CC
MIC (Staphylococcus aureus [3]): 0.125 µg/mL (≈ 0.102 µM)
MIC (Enterococcus faecalis [4]): 0.5 µg/mL (≈ 0.407 µM)
MIC [5]: < 0.0625 µg/mL
MIC (Enterococcus faecalis [6]): 0.25 µg/mL (≈ 0.203 µM)
MIC [7]: < 0.0625 µg/mL
MIC [8]: < 0.0625 µg/mL
MIC (Staphylococcus aureus [9]): 0.0625 µg/mL (≈ 0.0508 µM)
MIC (Staphylococcus aureus [10]): 0.0312 µg/mL (≈ 0.0254 µM)
MIC (Bacillus cereus): < 0.0625 µg/mL
MIC (Staphylococcus aureus [11]): < 0.0625 µg/mL
MIC (Staphylococcus aureus [12]): < 0.0625 µg/mL
MIC [13]: < 0.0625 µg/mL
MIC (Enterococcus faecalis [14]): 0.5 µg/mL (≈ 0.407 µM)
MIC [15]: < 0.0625 µg/mL
MIC (Staphylococcus aureus [16]): < 0.0625 µg/mL
MIC (Enterococcus faecalis [17]): 0.5 µg/mL (≈ 0.407 µM)
MIC [18]: < 0.0625 µg/mL
MIC (Enterococcus faecalis [19]): 0.25 µg/mL (≈ 0.203 µM)
MIC (Enterococcus faecalis [20]): 1 µg/mL (≈ 0.813 µM)
MIC (Staphylococcus aureus [21]): 0.25 µg/mL (≈ 0.203 µM)

CC[C@@H](C)[C@@H](NC(=O)[C@@H](CCC(N)=O)NC(=O)[C@H](CO)NC(=O)[C@@H](NC(=O)[C@@H](Cc1ccccc1)NC)[C@@H](C)CC)C(=O)N[C@H](C(=O)N[C@@H](CO)C(=O)N[C@H]1C(=O)N[C@@H](CCCNC(=N)N)C(=O)N[C@@H](CC(C)C)C(=O)N[C@@H]([C@@H](C)CC)C(=O)O[C@H]1C)[C@@H](C)CC (H-[dNMeF]IS[dQ][dI]IS[dT]RLI; ester 8-C)
MIC (Staphylococcus aureus [3]): 0.125 µg/mL (≈ 0.0972 µM)
MIC (Enterococcus faecalis [4]): 0.5 µg/mL (≈ 0.389 µM)
MIC [5]: < 0.0625 µg/mL
MIC (Enterococcus faecalis [6]): 1 µg/mL (≈ 0.777 µM)
MIC [7]: < 0.0625 µg/mL
MIC [8]: < 0.0625 µg/mL
MIC (Staphylococcus aureus [9]): 0.5 µg/mL (≈ 0.389 µM)
MIC (Staphylococcus aureus [10]): 0.25 µg/mL (≈ 0.194 µM)
MIC (Bacillus cereus): 0.25 µg/mL (≈ 0.194 µM)
MIC (Staphylococcus aureus [11]): 0.25 µg/mL (≈ 0.194 µM)
MIC (Staphylococcus aureus [12]): 0.25 µg/mL (≈ 0.194 µM)
MIC [13]: < 0.0625 µg/mL
MIC (Enterococcus faecalis [14]): 0.25 µg/mL (≈ 0.194 µM)
MIC [15]: < 0.0625 µg/mL
MIC (Staphylococcus aureus [16]): < 0.0625 µg/mL
MIC (Enterococcus faecalis [17]): 0.25 µg/mL (≈ 0.194 µM)
MIC [18]: < 0.0625 µg/mL
MIC (Enterococcus faecalis [19]): 0.5 µg/mL (≈ 0.389 µM)
MIC (Enterococcus faecalis [20]): 1 µg/mL (≈ 0.777 µM)
MIC (Staphylococcus aureus [21]): 0.5 µg/mL (≈ 0.389 µM)

CC[C@@H](C)[C@@H](NC(=O)[C@@H](CCCNC(=N)N)NC(=O)[C@H](CCCNC(=N)N)NC(=O)[C@@H](NC(=O)[C@@H](Cc1ccccc1)NC)[C@@H](C)CC)C(=O)N[C@H](C(=O)N[C@@H](CO)C(=O)N[C@H]1C(=O)N[C@@H](C)C(=O)N[C@@H](CC(C)C)C(=O)N[C@@H]([C@@H](C)CC)C(=O)O[C@H]1C)[C@@H](C)CC (H-[dNMeF]IR[dR][dI]IS[dT]ALI; ester 8-C)
MIC (Staphylococcus aureus [3]): 0.25 µg/mL (≈ 0.193 µM)
MIC (Enterococcus faecalis [4]): 1 µg/mL (≈ 0.77 µM)
MIC [5]: < 0.0625 µg/mL
MIC (Enterococcus faecalis [6]): 1 µg/mL (≈ 0.77 µM)
MIC [7]: < 0.0625 µg/mL
MIC [8]: < 0.0625 µg/mL
MIC (Staphylococcus aureus [9]): 0.25 µg/mL (≈ 0.193 µM)
MIC (Staphylococcus aureus [10]): 0.5 µg/mL (≈ 0.385 µM)
MIC (Bacillus cereus): 1 µg/mL (≈ 0.77 µM)
MIC (Staphylococcus aureus [11]): 1 µg/mL (≈ 0.77 µM)
MIC (Staphylococcus aureus [12]): 0.25 µg/mL (≈ 0.193 µM)
MIC [13]: < 0.0625 µg/mL
MIC (Enterococcus faecalis [14]): 0.5 µg/mL (≈ 0.385 µM)
MIC [15]: < 0.0625 µg/mL
MIC (Staphylococcus aureus [16]): 0.25 µg/mL (≈ 0.193 µM)
MIC (Enterococcus faecalis [17]): 0.5 µg/mL (≈ 0.385 µM)
MIC [18]: < 0.0625 µg/mL
MIC (Enterococcus faecalis [19]): 2 µg/mL (≈ 1.54 µM)
MIC (Enterococcus faecalis [20]): 1 µg/mL (≈ 0.77 µM)
MIC (Staphylococcus aureus [21]): 0.5 µg/mL (≈ 0.385 µM)

COc1c(N2C[C@@H]3CCCN[C@@H]3C2)c(F)cc2c(=O)c(C(=O)O)cn(C3CC3)c12 [MOXIFLOXACIN]
Activity (Staphylococcus aureus [22]): 124.2 um
Activity (Staphylococcus aureus [23]): Active
Activity (Staphylococcus aureus [24]): Active
Activity (Staphylococcus aureus [25]): 3.7 log10CFU
Activity (Staphylococcus aureus [26]): 140.3 um

CC[C@@H](C)[C@@H](NC(=O)[C@@H](CCC(N)=O)NC(=O)[C@H](CO)NC(=O)[C@@H](NC(=O)[C@@H](Cc1ccccc1)NC)[C@@H](C)CC)C(=O)N[C@H](C(=O)N[C@@H](CO)C(=O)N[C@H]1C(=O)N[C@@H](C)C(=O)N[C@@H](CC(C)C)C(=O)N[C@@H]([C@@H](C)CC)C(=O)O[C@H]1C)[C@@H](C)CC
MIC (Staphylococcus aureus [3]): 0.25 µg/mL (≈ 0.208 µM)
MIC (Staphylococcus aureus [27]): 0.25 µg/mL (≈ 0.208 µM)
MIC (Enterococcus faecalis [6]): 0.25 µg/mL (≈ 0.208 µM)
MIC (Staphylococcus aureus [28]): 0.063 µg/mL (≈ 0.0524 µM)
MIC (Staphylococcus aureus [10]): < 0.0625 µg/mL
MIC (Staphylococcus aureus [16]): < 0.0625 µg/mL
MIC (Enterococcus faecalis [19]): 0.25 µg/mL (≈ 0.208 µM)
MIC (Staphylococcus aureus [21]): 0.25 µg/mL (≈ 0.208 µM)

CC[C@@H](C)[C@@H](NC(=O)[C@@H](CCC(N)=O)NC(=O)[C@H](CO)NC(=O)[C@@H](NC(=O)[C@@H](Cc1ccccc1)NC)[C@@H](C)CC)C(=O)N[C@H](C(=O)N[C@@H](CO)C(=O)N[C@H]1C(=O)N[C@@H](C)C(=O)N[C@@H](C(C)C)C(=O)N[C@@H]([C@@H](C)CC)C(=O)O[C@H]1C)[C@@H](C)CC
MIC (Staphylococcus aureus [27]): 0.5 µg/mL (≈ 0.421 µM)
MIC (Staphylococcus aureus [28]): 0.25 µg/mL (≈ 0.211 µM)
